Tests used:
[1] = target: T1, Neuronal acetylcholine receptor; alpha3/beta4 (Homo sapiens, UniProt P30926+P32297); assay: Agonist activity at recombinant human alpha3beta4 nAChR expressed in HEK293 cells assessed as induction of calcium influx by FLIPR assay relative to nicotine; assay type: functional, cell-based
Outline: (§1)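 HEK-293 lines stably expressing human α4β2 or α3β4 nAChR, grown 24-48 h at 37 °C on poly-D-lysine in DMEM/10% FBS. Loaded with 2-4 µM Fluo-4 AM for ~0.75-1 h at room temperature in the dark, in NMDG Ringer pH 7.4. Serial log dilutions added, then peak calcium fluorescence read on FLIPR after buffer-blank subtraction.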

[2] = Displacement of [3H]cytisine from neuronal nicotinic acetylcholine receptor in rat brain membrane; assay type: cell membranes
[3] = target: T1, Neuronal acetylcholine receptor; alpha3/beta4; assay: Agonist activity at recombinant human alpha-3-beta-4 nAChR expressed in HEK293 cells assessed as induction of calcium influx by FLIPR assay; assay type: functional, cell-based
[4] = target: T2, Neuronal acetylcholine receptor; alpha4/beta2 (Homo sapiens, UniProt P17787+P43681); assay: Agonist activity at recombinant human alpha-4-beta-2 nAChR expressed in HEK293 cells assessed as induction of calcium influx by FLIPR assay; assay type: functional, cell-based
T2 sequence (P17787 whole entry): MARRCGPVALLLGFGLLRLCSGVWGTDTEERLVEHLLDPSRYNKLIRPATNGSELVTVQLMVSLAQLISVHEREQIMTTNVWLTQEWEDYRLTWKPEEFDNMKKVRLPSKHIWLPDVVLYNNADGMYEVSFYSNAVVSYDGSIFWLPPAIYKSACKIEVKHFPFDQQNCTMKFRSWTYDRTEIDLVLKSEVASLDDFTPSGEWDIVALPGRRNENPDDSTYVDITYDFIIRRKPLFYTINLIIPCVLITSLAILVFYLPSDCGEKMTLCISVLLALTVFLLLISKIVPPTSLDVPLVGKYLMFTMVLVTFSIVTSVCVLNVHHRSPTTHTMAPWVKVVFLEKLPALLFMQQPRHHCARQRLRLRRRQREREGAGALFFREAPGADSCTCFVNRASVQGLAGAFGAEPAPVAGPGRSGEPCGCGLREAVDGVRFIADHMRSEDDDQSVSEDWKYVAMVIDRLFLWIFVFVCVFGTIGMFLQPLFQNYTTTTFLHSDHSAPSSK
T2 sequence (P43681 whole entry): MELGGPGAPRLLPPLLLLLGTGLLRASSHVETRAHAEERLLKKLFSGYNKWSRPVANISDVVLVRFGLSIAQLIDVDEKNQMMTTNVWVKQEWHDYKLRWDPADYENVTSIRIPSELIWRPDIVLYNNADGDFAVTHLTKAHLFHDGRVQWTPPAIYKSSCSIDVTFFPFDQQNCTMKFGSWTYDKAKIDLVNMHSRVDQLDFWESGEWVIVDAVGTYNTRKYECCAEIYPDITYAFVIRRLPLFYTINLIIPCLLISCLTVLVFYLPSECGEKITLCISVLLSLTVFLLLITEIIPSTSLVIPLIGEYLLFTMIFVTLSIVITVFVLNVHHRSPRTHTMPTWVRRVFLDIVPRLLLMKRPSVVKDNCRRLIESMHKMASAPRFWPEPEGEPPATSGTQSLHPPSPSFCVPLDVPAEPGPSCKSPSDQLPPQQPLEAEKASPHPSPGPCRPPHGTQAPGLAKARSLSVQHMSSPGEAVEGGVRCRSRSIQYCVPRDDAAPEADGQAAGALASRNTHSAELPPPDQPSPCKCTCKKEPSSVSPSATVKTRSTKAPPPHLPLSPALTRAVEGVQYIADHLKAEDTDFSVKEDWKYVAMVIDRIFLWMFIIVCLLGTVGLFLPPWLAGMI

[5] = target: T2, Neuronal acetylcholine receptor; alpha4/beta2; assay: Agonist activity at recombinant human alpha-4-beta-2 nAChR expressed in HEK293 cells assessed as induction of calcium influx by FLIPR assay relative to nicotine; assay type: functional, cell-based; outline: as §1

T1 sequence (P30926 whole entry): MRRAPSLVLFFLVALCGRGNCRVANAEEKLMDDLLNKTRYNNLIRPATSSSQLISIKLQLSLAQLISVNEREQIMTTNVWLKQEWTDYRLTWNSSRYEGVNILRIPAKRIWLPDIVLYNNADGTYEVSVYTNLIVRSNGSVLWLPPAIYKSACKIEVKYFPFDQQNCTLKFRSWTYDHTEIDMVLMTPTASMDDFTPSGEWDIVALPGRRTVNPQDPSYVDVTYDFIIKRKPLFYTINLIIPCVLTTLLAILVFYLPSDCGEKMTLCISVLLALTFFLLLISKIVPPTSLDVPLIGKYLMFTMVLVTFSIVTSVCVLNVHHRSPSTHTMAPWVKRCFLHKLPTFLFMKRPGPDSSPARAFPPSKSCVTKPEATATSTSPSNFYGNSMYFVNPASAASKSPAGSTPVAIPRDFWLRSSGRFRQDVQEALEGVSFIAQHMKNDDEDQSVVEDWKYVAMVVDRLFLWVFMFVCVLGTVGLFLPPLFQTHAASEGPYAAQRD
T1 sequence (P32297 whole entry): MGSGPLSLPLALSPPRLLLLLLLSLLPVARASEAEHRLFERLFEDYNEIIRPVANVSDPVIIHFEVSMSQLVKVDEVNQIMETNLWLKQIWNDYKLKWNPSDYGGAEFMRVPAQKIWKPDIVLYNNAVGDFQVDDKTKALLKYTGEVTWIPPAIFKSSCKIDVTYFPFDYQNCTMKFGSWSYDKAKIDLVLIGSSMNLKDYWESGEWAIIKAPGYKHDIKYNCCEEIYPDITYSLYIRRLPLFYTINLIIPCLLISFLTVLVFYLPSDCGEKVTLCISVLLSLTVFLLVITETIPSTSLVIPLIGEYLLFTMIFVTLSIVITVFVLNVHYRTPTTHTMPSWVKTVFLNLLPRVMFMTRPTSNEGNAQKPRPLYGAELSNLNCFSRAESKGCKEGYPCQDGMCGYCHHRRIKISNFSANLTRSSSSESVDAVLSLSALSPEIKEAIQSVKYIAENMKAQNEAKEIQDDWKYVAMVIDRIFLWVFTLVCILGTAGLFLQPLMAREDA

| Structure (SMILES) | Activity [1] [%] | Ki [2] [nM] | Log Ki [2] | EC50 ([3]; read-out: EC50) [nM] | EC50 ([4]; read-out: EC50) [nM] | EC50 ([4]; read-out: Log EC50 (converted)) [nM] | Activity [5] [%] | EC50 ([3]; read-out: Log EC50 (converted)) [nM] |
| --- | --- | --- | --- | --- | --- | --- | --- | --- |
| COc1cc(N2C[C@H]3CN[C@H]3C2)cnc1Br | 113 | 0.07 | -10.15 | 100 | 200 | 148 | 159 | – |
| Clc1ccc(N2C[C@H]3CN[C@H]3C2)cn1 | 105 | 0.2 | -9.77 | 400 | 30 | 24.5 | 126 | 34.7 |
| Clc1ccc(N2C[C@H]3CNC[C@H]32)cn1 | 104 | 1.2 | -8.91 | 1100 | 600 | 537 | 127 | – |
| Brc1cncc(N2C[C@H]3CNC[C@H]32)c1 | < 10 | 3.1 | -8.51 | – | 4400 | 4070 | 31 | – |
| Cc1cncc(N2C[C@@H]3CNC[C@@H]32)c1 | 74 | 1.1 | -8.94 | 16900 | 10400 | – | 68 | – |
| N#Cc1cncc(N2C[C@@H]3CNC[C@@H]32)c1 | 47 | 0.9 | -9.07 | 13700 | 11400 | 9120 | 34 | 12300 |
| Cc1cc(N2C[C@@H]3CNC[C@@H]32)cnc1Cl | 89 | 0.2 | -9.7 | 2200 | 600 | – | 134 | – |
| c1cncc(N2C[C@@H]3CN[C@@H]3C2)c1 | 90 | 1.2 | -8.92 | 6100 | 1600 | – | 122 | – |
| Cc1cc(N2C[C@@H]3CN[C@@H]3C2)cnc1C | 85 | 2.2 | -8.65 | 3300 | 1200 | – | 76 | – |
| C#Cc1cncc(N2C[C@H]3CNC[C@H]32)c1 | 57 | – | – | 86900 | 13400 | 4900 | 77 | 77600 |
| Clc1cc(N2C[C@H]3CN[C@H]3C2)cnc1Cl | 98 | 0.04 | -10.4 | 50 | 400 | 41.7 | 162 | – |
| Brc1cncc(N2C[C@@H]3CN[C@@H]3C2)c1 | 68 | 1.4 | -8.84 | 9100 | 6500 | 6170 | 53 | – |
| Cc1cncc(N2C[C@@H]3CN[C@@H]3C2)c1 | 74 | 2.5 | -8.61 | 8000 | 39900 | 30900 | 76 | 33100 |
| Brc1cncc(N2C[C@@H]3CNC[C@@H]32)c1 | 23 | 1.5 | -8.83 | 6600 | 11400 | 8710 | 20 | 3090 |
| Brc1cc(N2C[C@@H]3CN[C@@H]3C2)cnc1Br | 90 | 0.3 | -9.52 | 1300 | 1200 | – | 122 | – |
| Cc1cc(N2C[C@H]3CNC[C@H]32)cnc1C | 86 | 8 | -8.1 | 4200 | 2100 | – | 85 | – |
| Brc1cc(N2C[C@H]3CNC[C@H]32)cnc1Br | 94 | 0.5 | -9.35 | 1100 | 6900 | 676 | 131 | – |
| Clc1ccc(N2C[C@@H]3CN[C@@H]3C2)cn1 | 110 | 0.6 | -9.24 | 400 | 200 | 162 | 162 | – |
| Brc1cncc(N2C[C@H]3CN[C@H]3C2)c1 | 115 | 0.1 | -10.2 | 200 | 1100 | – | 161 | 240 |
| N#Cc1cncc(N2C[C@H]3CN[C@H]3C2)c1 | 102 | 0.1 | -9.92 | 300 | 600 | 417 | 123 | – |
| Cc1ncc(N2C[C@H]3CN[C@H]3C2)cc1C#N | 101 | 0.06 | -10.22 | 90 | 500 | 43.7 | 136 | – |

| Structure (SMILES) | Activity [1] [%] | Ki [2] [nM] | Log Ki [2] | EC50 ([3]; read-out: EC50) [nM] | EC50 ([4]; read-out: EC50) [nM] | EC50 ([4]; read-out: Log EC50 (converted)) [nM] | Activity [5] [%] | EC50 ([3]; read-out: Log EC50 (converted)) [nM] |
| --- | --- | --- | --- | --- | --- | --- | --- | --- |
| COc1cc(N2C[C@@H]3CN[C@@H]3C2)cnc1Br | 72 | 1.9 | -8.71 | 4000 | 2200 | – | 64 | – |
| Clc1cncc(N2C[C@@H]3CN[C@@H]3C2)c1 | 57 | 1.9 | -8.72 | 25300 | 11400 | 9330 | 66 | – |
| N=C(NO)c1cncc(N2C[C@H]3CNC[C@H]32)c1 | < 10 | 29.1 | -7.54 | – | 7200 | 6760 | 76 | – |
| NC(=O)c1cc(N2C[C@H]3CNC[C@H]32)cnc1Br | 88 | 6.5 | -8.19 | 21200 | 1100 | – | 155 | 20900 |
| COc1cncc(N2C[C@H]3CN[C@H]3C2)c1 | 99 | 0.1 | -9.96 | 1000 | 1000 | – | 130 | – |
| N#Cc1cncc(N2C[C@H]3CNC[C@H]32)c1 | 16 | 3.2 | -8.5 | – | 5900 | 5130 | 65 | – |
| N#Cc1cc(N2C[C@H]3CNC[C@H]32)cnc1Br | 95 | 0.3 | -9.6 | 2000 | 400 | 324 | 100 | – |
| c1coc(-c2cncc(N3C[C@H]4CNC[C@H]43)c2)n1 | < 10 | – | – | – | – | – | < 10 | – |
| c1cncc(N2C[C@H]3CN[C@H]3C2)c1 | 119 | 0.1 | -9.96 | 6000 | 300 | – | 181 | 603 |
| Cc1cc(N2C[C@@H]3CNC[C@@H]32)cnc1C | 78 | 3.1 | -8.51 | 12300 | 1500 | – | 83 | 12000 |
| Cc1ncc(N2C[C@H]3CNC[C@H]32)cc1C#N | 96 | 1.1 | -8.95 | 2100 | 3900 | 3800 | 128 | – |
| Clc1cc(N2C[C@@H]3CNC[C@@H]32)cnc1Cl | 87 | 1.2 | -8.93 | 2600 | 900 | – | 110 | – |
| Cc1ncc(N2C[C@@H]3CN[C@@H]3C2)cc1C#N | 94 | 0.6 | -9.2 | 900 | 800 | 724 | 119 | – |
| Clc1ccc(N2C[C@@H]3CNC[C@@H]32)cn1 | 94 | 1.3 | -8.9 | 1200 | 300 | – | 107 | – |
| c1cncc(N2C[C@H]3CNC[C@H]32)c1 | 62 | 1.3 | -8.88 | 2940 | 1900 | 1820 | 116 | 29500 |
| Clc1cc(N2C[C@@H]3CN[C@@H]3C2)cnc1Cl [SOFINICLINE] | 92 | 0.3 | -9.53 | 1500 | 400 | – | 110 | – |
| Cc1cc(N2C[C@@H]3CN[C@@H]3C2)cnc1Cl | 100 | 0.08 | -10.1 | 700 | 300 | – | 134 | – |
| N#Cc1cc(N2C[C@H]3CNC[C@H]32)c[n+]([O-])c1 | < 10 | 18.6 | -7.74 | – | 7500 | 4570 | 69 | – |
| CN1CCC[C@H]1c1cccnc1 [NICOTINE] | 89 | – | – | – | – | – | 101 | – |
| Clc1ccc(C2CC3CCC2N3)cn1 (stereo not given) [EPIBATIDINE] | 103 | – | – | – | – | – | 133 | – |

Reference: ChEMBL document CHEMBL1137618, “Synthesis and structure-activity relationship studies of 3,6-diazabicyclo[3.2.0]heptanes as novel alpha4beta2 nicotinic acetylcholine receptor selective agonists” (J Med Chem, 2007)
